Data taken from ChEMBL document CHEMBL4138242, “Synthesis and antibacterial evaluation of novel cationic chalcone derivatives possessing broad spectrum antibacterial activity” (Eur J Med Chem, 2018).
The source made the active and inactive calls. The calls are words filed in the database; no cut-off is given here.

Tested on: Salmonella enterica
Assay: Antibacterial activity against Salmonella enterica ATCC 13076 after 16 to 20 hrs by broth microdilution method
Assay type: functional
Settings: not given
In short: (§1)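 Broth microdilution per CLSI. Bacteria grown 4-6 h (about 10⁸ CFU/mL), then diluted to about 10⁶ CFU/mL. Medium: Mueller-Hinton broth, except Luria-Bertani broth for E. coli. Compounds in sterile water, twofold series 256-0.5 µg/mL, mixed 1:1 with inoculum, 37 °C for 16-20 h. MIC is the lowest concentration without visible growth. Duplicate wells; experiment repeated at least twice.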

| SMILES | MIC |
| --- | --- |
| CCCCCCCC[N+](C)(C)CC(=O)Nc1ccc(C(=O)/C=C/c2ccc(F)cc2)cc1.[Cl-] | 4 µg/mL |

Tested on: Escherichia coli
Assay: Antibacterial activity against drug-resistant NDM1 producing Escherichia coli clinical isolate SM-15-84 after 16 to 20 hrs by broth microdilution method
Assay type: functional
Settings: not given
In short: (§2)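 CLSI broth microdilution in Mueller-Hinton broth. A 4-6 h culture was diluted to about 10⁶ CFU/mL and mixed 1:1 with compound dilutions prepared at 256 to 0.5 µg/mL from aqueous stocks. Plates were incubated at 37 °C for 16-20 h and read visually for MIC. Each concentration was run in duplicate, and the experiment was repeated at least twice. Vancomycin and meropenem were comparators.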

| SMILES | MIC |
| --- | --- |
| CCCCCCCC[N+](C)(C)CC(=O)Nc1ccc(C(=O)/C=C/c2ccc(F)cc2)cc1.[Cl-] | 16 µg/mL |

Tested on: Staphylococcus aureus
Assay: Antibacterial activity against Staphylococcus aureus ATCC 29213 after 16 to 20 hrs by broth microdilution method
Assay type: functional
Settings: not given
In short: as §1

| SMILES | MIC |
| --- | --- |
| CCCCCCCC[N+](C)(C)CC(=O)Nc1ccc(C(=O)/C=C/c2ccc(F)cc2)cc1.[Cl-] | 2 µg/mL |

Tested on: Escherichia coli
Assay: Antibacterial activity against drug-resistant NDM1 producing Escherichia coli clinical isolate EA-14-61 after 16 to 20 hrs by broth microdilution method
Assay type: functional
Settings: not given
In short: as §2

| SMILES | MIC |
| --- | --- |
| CCCCCCCC[N+](C)(C)CC(=O)Nc1ccc(C(=O)/C=C/c2ccc(F)cc2)cc1.[Cl-] | 4 µg/mL |

Tested on: Escherichia coli
Assay: Antibacterial activity against drug-resistant NDM1 producing Escherichia coli clinical isolate Ecl-14-59 after 16 to 20 hrs by broth microdilution method
Assay type: functional
Settings: not given
In short: as §2

| SMILES | MIC |
| --- | --- |
| CCCCCCCC[N+](C)(C)CC(=O)Nc1ccc(C(=O)/C=C/c2ccc(F)cc2)cc1.[Cl-] | 4 µg/mL |

Tested on: Staphylococcus aureus
Assay: Antibacterial activity against methicillin-resistant Staphylococcus aureus clinical isolate 1-may after 16 to 20 hrs by broth microdilution method
Assay type: functional
Settings: not given
In short: as §2

| SMILES | MIC |
| --- | --- |
| CCCCCCCC[N+](C)(C)CC(=O)Nc1ccc(C(=O)/C=C/c2ccc(F)cc2)cc1.[Cl-] | 1 µg/mL |

Tested on: Klebsiella pneumoniae
Assay: Antibacterial activity against drug-resistant carbapenemase producing Klebsiella pneumoniae clinical isolate EC-13-23 after 16 to 20 hrs by broth microdilution method
Assay type: functional
Settings: not given
In short: as §2

| SMILES | MIC |
| --- | --- |
| CCCCCCCC[N+](C)(C)CC(=O)Nc1ccc(C(=O)/C=C/c2ccc(F)cc2)cc1.[Cl-] | 2 µg/mL |

Tested on: Escherichia coli
Assay: Antibacterial activity against drug-resistant NDM1 producing Escherichia coli clinical isolate Ecl-13-62 after 16 to 20 hrs by broth microdilution method
Assay type: functional
Settings: not given
In short: as §2

| SMILES | MIC |
| --- | --- |
| CCCCCCCC[N+](C)(C)CC(=O)Nc1ccc(C(=O)/C=C/c2ccc(F)cc2)cc1.[Cl-] | 4 µg/mL |

Tested on: Staphylococcus aureus
Assay: Antibacterial activity against methicillin-resistant Staphylococcus aureus clinical isolate 0831010 after 16 to 20 hrs by broth microdilution method
Assay type: functional
Settings: not given
In short: as §2

| SMILES | MIC |
| --- | --- |
| CCCCCCCC[N+](C)(C)CC(=O)Nc1ccc(C(=O)/C=C/c2ccc(F)cc2)cc1.[Cl-] | 0.5 µg/mL |

Tested on: Klebsiella pneumoniae
Assay: Antibacterial activity against drug-resistant carbapenemase producing Klebsiella pneumoniae clinical isolate KP-13-45 after 16 to 20 hrs by broth microdilution method
Assay type: functional
Settings: not given
In short: as §2

| SMILES | MIC |
| --- | --- |
| CCCCCCCC[N+](C)(C)CC(=O)Nc1ccc(C(=O)/C=C/c2ccc(F)cc2)cc1.[Cl-] | 4 µg/mL |

Tested on: Escherichia coli
Assay: Antibacterial activity against drug-resistant NDM1 producing Escherichia coli clinical isolate Ecl-14-56 after 16 to 20 hrs by broth microdilution method
Assay type: functional
Settings: not given
In short: as §2

| SMILES | MIC |
| --- | --- |
| CCCCCCCC[N+](C)(C)CC(=O)Nc1ccc(C(=O)/C=C/c2ccc(F)cc2)cc1.[Cl-] | 16 µg/mL |

Tested on: Klebsiella pneumoniae
Assay: Antibacterial activity against drug-resistant carbapenemase producing Klebsiella pneumoniae clinical isolate KP-14-4 after 16 to 20 hrs by broth microdilution method
Assay type: functional
Settings: not given
In short: as §2

| SMILES | MIC |
| --- | --- |
| CCCCCCCC[N+](C)(C)CC(=O)Nc1ccc(C(=O)/C=C/c2ccc(F)cc2)cc1.[Cl-] | 4 µg/mL |

Tested on: not listed separately
Assay: Hemolytic activity in sheep RBC after 1 hr
Assay type: ADME, cell-based, Ovis aries, Erythrocyte
Settings: sheep red blood cells (erythrocytes)
In short: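 Sheep red blood cells (150 µL suspension) mixed with 50 µL of compound dilutions (5120-10 µg/mL), 1 h at 37 °C, then centrifuged. Supernatant read at 540 nm. Percent hemolysis calculated relative to RBC-only control (0%) and 0.1% Triton X-100 (100%).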

| SMILES | HC50 at 1 h |
| --- | --- |
| CCCCCCCC[N+](C)(C)CC(=O)Nc1ccc(C(=O)/C=C/c2ccc(F)cc2)cc1.[Cl-] | 83 µg/mL |

Tested on: Staphylococcus aureus
Assay: Induction of cytoplasmic membrane depolarization in Staphylococcus aureus ATCC 29213 at 10 to 20 ug/ml measured every 2 mins for 12 mins by DiSC35 dye-based fluorescence assay
Assay type: functional, organism-based
Settings: not given
In short: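 Mid-log cells (~10⁸ CFU/mL) were suspended in PBS (S. aureus) or HEPES/glucose/KCl with EDTA (E. coli). They were preloaded with DiSC3(5) for 30 min (S. aureus) or 40 min (E. coli), and baseline fluorescence was read for 8 min. Compound was added to 20 µg/mL final, and fluorescence (ex 622/em 670 nm) was read every 2 min for 12 min. Water served as control.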

| SMILES | Activity |
| --- | --- |
| CCCCCCCC[N+](C)(C)CC(=O)Nc1ccc(C(=O)/C=C/c2ccc(F)cc2)cc1.[Cl-] | Active |

Tested on: Escherichia coli
Assay: Antibacterial activity against Escherichia coli ATCC 25922 after 16 to 20 hrs by broth microdilution method
Assay type: functional
Settings: not given
In short: as §1

| SMILES | MIC |
| --- | --- |
| CCCCCCCC[N+](C)(C)CC(=O)Nc1ccc(C(=O)/C=C/c2ccc(F)cc2)cc1.[Cl-] | 2 µg/mL |

Tested on: Escherichia coli
Assay: Antibacterial activity against drug-resistant NDM1 producing Escherichia coli clinical isolate CF-15-61 after 16 to 20 hrs by broth microdilution method
Assay type: functional
Settings: not given
In short: as §2

| SMILES | MIC |
| --- | --- |
| CCCCCCCC[N+](C)(C)CC(=O)Nc1ccc(C(=O)/C=C/c2ccc(F)cc2)cc1.[Cl-] | 4 µg/mL |

Tested on: Klebsiella pneumoniae
Assay: Antibacterial activity against drug-resistant carbapenemase producing Klebsiella pneumoniae clinical isolate KP-14-2 after 16 to 20 hrs by broth microdilution method
Assay type: functional
Settings: not given
In short: as §2

| SMILES | MIC |
| --- | --- |
| CCCCCCCC[N+](C)(C)CC(=O)Nc1ccc(C(=O)/C=C/c2ccc(F)cc2)cc1.[Cl-] | 16 µg/mL |

Tested on: Klebsiella pneumoniae
Assay: Antibacterial activity against drug-resistant carbapenemase producing Klebsiella pneumoniae clinical isolate KP-13-54 after 16 to 20 hrs by broth microdilution method
Assay type: functional
Settings: not given
In short: as §2

| SMILES | MIC |
| --- | --- |
| CCCCCCCC[N+](C)(C)CC(=O)Nc1ccc(C(=O)/C=C/c2ccc(F)cc2)cc1.[Cl-] | 4 µg/mL |

Tested on: Staphylococcus aureus
Assay: Antibacterial activity against methicillin-resistant Staphylococcus aureus clinical isolate 20130911034sau after 16 to 20 hrs by broth microdilution method
Assay type: functional
Settings: not given
In short: as §2

| SMILES | MIC |
| --- | --- |
| CCCCCCCC[N+](C)(C)CC(=O)Nc1ccc(C(=O)/C=C/c2ccc(F)cc2)cc1.[Cl-] | 0.5 µg/mL |

Tested on: Escherichia coli
Assay: Antibacterial activity against drug-resistant NDM1 producing Escherichia coli clinical isolate KP-13-58 after 16 to 20 hrs by broth microdilution method
Assay type: functional
Settings: not given
In short: as §2

| SMILES | MIC |
| --- | --- |
| CCCCCCCC[N+](C)(C)CC(=O)Nc1ccc(C(=O)/C=C/c2ccc(F)cc2)cc1.[Cl-] | 1 µg/mL |

Tested on: Escherichia coli
Assay: Antibacterial activity against drug-resistant NDM1 producing Escherichia coli clinical isolate EC-14-54 after 16 to 20 hrs by broth microdilution method
Assay type: functional
Settings: not given
In short: as §2

| SMILES | MIC |
| --- | --- |
| CCCCCCCC[N+](C)(C)CC(=O)Nc1ccc(C(=O)/C=C/c2ccc(F)cc2)cc1.[Cl-] | 16 µg/mL |
